In PubChem BioAssay AID624097 (The Scripps Research Institute Molecular Screening Center, 2012) one finds fold potentiation and MIC data, which are given here for 6 compounds.

The term MIC denotes the least concentration at which growth counts as inhibited.

Values joined by “and” are separate entries in the source; they are usually repeats but may differ in a detail not shown here. Equal values may be shown once. Active and inactive are the calls of the source.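 The calls were made as follows: active = lowest compound dose that cuts the imipenem minimum inhibitory concentration fourfold is 10 µM or below; inactive = that dose above 10 µM or never reached.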

Tested on in one experiment: not listed separately
The experiment in a line: growth inhibition synergy, IMP-1 E. coli with imipenem – E. coli BL21, powder samples, VIM-2 MBL inhibitor project, late-stage follow-up (AID 624097). Conditions: E. coli BL21 IMP-1, imipenem synergy, OD590, 18 h; measured here: max imipenem fold potentiation; stronger effect = higher value. In outline:
(§1)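 Signal: turbidity by absorbance at 590 nm, MIC per CLSI / Test system: IMP-1-transformed E. coli BL21 bacteria / Also added: imipenem in two-fold dilution series / Times: ≥18 h growth at 37 °C, aerobic / Medium: Mueller-Hinton broth, cation-adjusted (CAMHB) / Dosing: compound two-fold dilutions in checkerboard grid versus imipenem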
With `CN1CCN(C(=O)CN2C(=O)/C(=C/c3c(Cl)ccc(Cl)c3Cl)SC2=S)CC1`, the fold potentiation was 8.

Another experiment concerns E. coli BL21 IMP-1, imipenem synergy, OD590, 18 h. The experiment is described as above.
Settings: not given
In a few lines: as §1
With `CN1CCN(C(=O)CN2C(=O)/C(=C/c3c(Cl)ccc(Cl)c3Cl)SC2=S)CC1`, the MIC was 0.781 µM.
In the case of `CC(C)(C)OC(=O)N1CCN(NC(=O)CN2C(=O)/C(=C/c3c(Cl)ccc(Cl)c3Cl)SC2=S)CC1`, the MIC was 3.12 µM.
Take `O=C(CN1C(=O)/C(=C/c2c(Cl)ccc(Cl)c2Cl)SC1=S)NCc1ccccn1`: the minimum inhibitory concentration (MIC) is 0.781 µM.
Still for that read-out and setting: in the case of `CN1CCN(NC(=O)CN2C(=O)/C(=C/c3c(Cl)cccc3Cl)SC2=S)CC1` it was 25 µM (inactive) and 3.12 µM; in that of `O=C(CN1C(=O)/C(=C/c2c(Cl)ccc(Cl)c2Cl)SC1=S)NN1CCNCC1`, 25 µM (inactive); in that of `CN1CCN(NC(=O)CN2C(=O)/C(=C/c3c(Cl)ccc(Cl)c3Cl)SC2=S)CC1`, 0.781 µM and 1.56 µM.
